For 26 molecules, IC50 results are on record in ChEMBL document CHEMBL1145071, “Oxindole-based compounds are selective inhibitors of Plasmodium falciparum cyclin dependent protein kinases” (J Med Chem, 2003).

In one experiment the target is T1, Protein kinase Pfmrk (Plasmodium falciparum, UniProt P90584).
T1 sequence (P90584 whole entry): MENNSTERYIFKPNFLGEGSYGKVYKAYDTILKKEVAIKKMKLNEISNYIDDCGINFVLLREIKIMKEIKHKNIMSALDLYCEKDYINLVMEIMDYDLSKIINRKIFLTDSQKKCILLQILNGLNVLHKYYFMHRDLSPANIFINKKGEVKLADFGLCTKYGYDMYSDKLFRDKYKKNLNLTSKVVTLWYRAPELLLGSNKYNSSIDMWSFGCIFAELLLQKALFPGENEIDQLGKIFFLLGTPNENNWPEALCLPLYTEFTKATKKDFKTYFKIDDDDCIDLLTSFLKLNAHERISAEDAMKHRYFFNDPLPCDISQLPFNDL
Put plainly: Inhibitory activity against Plasmodium falciparum cyclin dependent protein kinase, Pfmrk.

The next experiment deals with PFPK5(P.falciparum) (Plasmodium falciparum, UniProt P61075). Put plainly: Inhibition of Plasmodium falciparum cyclin dependent protein kinase, PfPK5.
Sequence of PFPK5(P.falciparum) (P61075 whole entry, looked up): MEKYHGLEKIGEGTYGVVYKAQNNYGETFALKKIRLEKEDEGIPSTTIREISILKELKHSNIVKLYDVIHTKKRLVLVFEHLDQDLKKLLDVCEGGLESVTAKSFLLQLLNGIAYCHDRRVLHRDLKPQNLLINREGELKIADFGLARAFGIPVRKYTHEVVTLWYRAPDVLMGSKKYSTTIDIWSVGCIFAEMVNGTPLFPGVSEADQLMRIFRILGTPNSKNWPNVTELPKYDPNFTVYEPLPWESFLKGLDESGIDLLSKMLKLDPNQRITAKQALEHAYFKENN
The target of experiment [1] is Cyclin-dependent kinase 1/cyclin B (Homo sapiens, UniProt P06493). Put plainly: Inhibition of human Cyclin-dependent kinase 1 cyclin B. In kind it is protein-complex assay.
In experiment [2] the test system is Plasmodium falciparum. As to the kind of experiment: Inhibitory activity against Plasmodium falciparum W2. In kind it is functional, organism-based. The method in brief:
(§1)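 Cultured D6 (chloroquine-sensitive) and W2 (chloroquine-resistant) clones in A+ red cells, 6% hematocrit, 10% human serum, 90% N2/5% O2/5% CO2. Cultures at 3% parasitemia with at least 70% rings placed in drug-precoated wells for 24 h. [3H]-hypoxanthine then added for a further 18 h; uptake counted after harvest. IC50 from four-parameter nonlinear regression.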

The subject of experiment [3] is Plasmodium falciparum. Put plainly: Inhibitory activity against Plasmodium falciparum D6. The class given is functional, organism-based. The gist of the method:
as §1

Where only a bound is given, the exact number is not on record here.

In turn, `O=C1Nc2ccccc2/C1=C\c1ccc(O)cc1` returned an IC50 at Protein kinase Pfmrk of over 42 µM.

Consider `O=C1Nc2ccccc2/C1=C/C(=O)c1ccc(Br)cc1`, for which the IC50 at PFPK5(P.falciparum) was 130 µM; on Protein kinase Pfmrk it was 3.5 µM; in experiment [1], 12 µM; with Plasmodium falciparum [2] it was over 15.2 µM; in the experiment on Plasmodium falciparum [3], over 15.2 µM.

On to `Cc1ccc(C(=O)/C=C2/C(=O)Nc3ccc(Br)cc32)cc1`, for which the IC50 against PFPK5(P.falciparum) was 120 µM; on Protein kinase Pfmrk, 2.9 µM; in experiment [1] it was 29 µM; with Plasmodium falciparum [2], over 14.6 µM; in the experiment on Plasmodium falciparum [3] it was over 14.6 µM.

Regarding `O=C1Nc2ccccc2/C1=C\C(=O)c1ccccc1`, the IC50 against PFPK5(P.falciparum) is 150 µM; on Protein kinase Pfmrk it was 4 µM; in experiment [1] it was over 16 µM; in the experiment with Plasmodium falciparum [2], over 20 µM; in the experiment with Plasmodium falciparum [3], over 20 µM.

`N#C/C(C(N)=O)=C1\C(=O)Nc2ccccc21` displayed an IC50 on Protein kinase Pfmrk of 24 µM.

On to `O=C1Nc2ccccc2/C1=C\c1ccc(Cl)cc1`, for which the half-maximal inhibitory concentration (IC50) at Protein kinase Pfmrk is over 37 µM.

`CC(=O)/C=C1/C(=O)Nc2ccccc21` registered an IC50 against Protein kinase Pfmrk of over 37 µM.

At Protein kinase Pfmrk, `CC(C)(C)C(=O)/C=C1/C(=O)Nc2ccccc21` displayed a half-inhibitory concentration (IC50) of over 44 µM.

Take `O=C1Nc2ccc(Br)cc2/C1=C\C(=O)c1ccc(F)cc1`: the IC50 was 190 µM at PFPK5(P.falciparum); 1.4 µM at Protein kinase Pfmrk; 29 µM in experiment [1]; over 14.4 µM in the experiment on Plasmodium falciparum [2]; over 14.4 µM with Plasmodium falciparum [3].

For the molecule `C/N=C/c1c(O)[nH]c2ccccc12`, at Protein kinase Pfmrk, the IC50 was over 57 µM.

In the case of `COc1cc2ncnc(Nc3cccc(O)c3)c2cc1OC`, half-maximal inhibition against Protein kinase Pfmrk (IC50) was put at 168 µM.

The molecule `COc1ccc2c(c1)/C(=C1/SC(=S)NC1=O)C(=O)N2` gave an IC50 against Protein kinase Pfmrk of 17.1 µM.

For `O=C1Nc2ccccc2/C1=C\c1ccc(C(F)(F)F)cc1`, on Protein kinase Pfmrk, 4.3 µM corresponded to half-maximal inhibition (IC50).

`O=C1NC(=S)S/C1=C1\C(=O)Nc2ccc(F)cc21` came in with a 50% inhibitory concentration (IC50) against Protein kinase Pfmrk of over 19 µM.

With `O=C1Nc2ccccc2/C1=C\C1CCCCN1` (configuration not stated), the IC50 at Protein kinase Pfmrk is over 21 µM.

Turning to `CCOC(=O)/C(C#N)=C1/C(=O)Nc2ccccc21`, at Protein kinase Pfmrk, the IC50 was determined as 41.7 µM.

In the case of `O=C1Nc2ccccc2/C1=C\c1c(Cl)cccc1Cl`, on Protein kinase Pfmrk, the IC50 stood at 17 µM.

As for `O=C1Nc2ccc(Br)cc2/C1=C/C(=O)c1ccccc1`, the IC50 at PFPK5(P.falciparum) is 120 µM; against Protein kinase Pfmrk, 3.1 µM; in experiment [1], 30 µM; with Plasmodium falciparum [2], over 15.2 µM; in the experiment on Plasmodium falciparum [3], over 15.2 µM.

On to `CN[C@@H]1C[C@H]2O[C@@](C)([C@@H]1OC)n1c3ccccc3c3c4c(c5c6ccccc6n2c5c31)C(=O)NC4` (single isomer, unassigned) [STAUROSPORINE], for which the IC50 against Protein kinase Pfmrk was 4 µM; with Plasmodium falciparum [2], 0.15 µM; in the experiment with Plasmodium falciparum [3] it was 0.19 µM.

Regarding `O=C1Cc2c([nH]c3ccc([N+](=O)[O-])cc23)-c2ccccc2N1` [ALSTERPAULLONE], the IC50 against Protein kinase Pfmrk is 51 µM; in the experiment on Plasmodium falciparum [2], 4.3 µM; in the experiment on Plasmodium falciparum [3], 4.3 µM.

As to `COC(=O)[C@@]1(Cc2ccc(O)c(CC=C(C)C)c2)OC(=O)C(O)=C1c1ccc(O)cc1` [BUTYROLACTONE I], the 50% inhibitory concentration (IC50) at Protein kinase Pfmrk was found to be 94 µM; in the experiment on Plasmodium falciparum [2], 11.7 µM; with Plasmodium falciparum [3], 11.7 µM.

Consider `O=Nc1c(-c2c(O)[nH]c3ccccc23)[nH]c2ccccc12` [INDIRUBIN-3-MONOXIME], for which the IC50 worked out at 30 µM against Protein kinase Pfmrk, 1.1 µM with Plasmodium falciparum [2] and 0.6 µM with Plasmodium falciparum [3].

In the case of `O=C1Cc2c([nH]c3ccc(Br)cc23)-c2ccccc2N1` [KENPAULLONE], the IC50 was found to be 15 µM against Protein kinase Pfmrk, 3.8 µM in the experiment on Plasmodium falciparum [2] and 3.8 µM in the experiment on Plasmodium falciparum [3].

Take `Cn1cnc2c(NCc3ccccc3)nc(NCCO)nc21` [OLOMOUCINE]: the values for the 50% inhibitory concentration (IC50) against Protein kinase Pfmrk, with Plasmodium falciparum [2] and with Plasmodium falciparum [3] were over 1000 µM, 8 µM and 2.7 µM, respectively.

With `CC(C)[C@H](CO)Nc1nc(Nc2cccc(Cl)c2)c2ncn(C(C)C)c2n1` [PURVALANOLA], the IC50 against Protein kinase Pfmrk was found to be 26 µM; in the experiment with Plasmodium falciparum [2], 9.2 µM; in the experiment on Plasmodium falciparum [3], 2.6 µM.

On to `CC[C@H](CO)Nc1nc(NCc2ccccc2)c2ncn(C(C)C)c2n1` [SELICICLIB], for which the results for the IC50 against Protein kinase Pfmrk, in the experiment on Plasmodium falciparum [2] and in the experiment with Plasmodium falciparum [3] were over 1000 µM, 28 µM and 33 µM, respectively.

The IC50 is the midpoint of a concentration-inhibition curve. Low values mean higher potency, high ones lower potency.
